Compound activity as filed in PubChem.
Compounds with a hit are over-represented: about 2.4% of the library has one in this group of screens.
aDG glyco act: alpha-DG glycosylation activation. activation, % at 10 µM. 360,000 compounds, 0.22% hits. Pro5-aDG cells, alpha-DG glycosylation AlphaScreen (IIH6); 0% Pro5, 100% B10-LARGE cell signal;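 active means activation of at least 8% versus controls, or a plate z-score of at least 8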;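 further: Pro5 are CHO cells carrying HIG-tagged alpha-DG that lacks glycosylation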
H9c2 TAG inh: inhibitors of triacylglycerol accumulation; H9c2 cells, Nile Red lipid (TAG) fluorescence; cells loaded with 200 µM oleic acid; inhibition, % at 12.5 µM; 230,000 compounds, 0.66% hits; AID 651582;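 active means pattern-corrected inhibition of lipid staining of at least 50% with the nuclear-stain viability signal not falling by more than 50%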
MC4R ag barr: agonists of human melanocortin 4 receptor (MC4R) beta-arrestin; 360,000 compounds, 0.98% hits; activation, % at 8.9 µM; P32245; U2OS MC4R beta-arrestin complementation, luminescence; percent of melanotan II response, DMSO zero; AID 540308;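 active means activation above a per-plate cutoff, the mean activation of sample wells on that plate plus 3 SD, cut at about 8% in these data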
MC4R antagonist: human MC4R antagonism in cAMP assay. P32245. MC4R-expressing cells, MTII-stimulated cAMP, LANCE TR-FRET. inhibition, % at 6.5 µM. 360,000 compounds, 0.48% hits. AID 540295;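 active means inhibition above its plate's cutoff, the mean of tested wells on that plate plus 3 SD, cut at about 29% in these data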
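system = U2OS cells with stable human MC4R expression | also added = Melanotan II challenge after compound preincubation | dosing = one concentration, 6.5 µM nominal | incubation = compound 30 min, challenge 1 h, detection 1 h | measured by = TR-FRET with Eu-cAMP and labeled anti-cAMP, 671 nm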
Tb MetRS inh: blocks T. brucei methionyl-tRNA synthetase activity; inhibition, % at 11.9 µM; purified T. brucei MetRS, ATP depletion, Kinase-Glo luminescence; 360,000 compounds, 0.4% hits;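 active means inhibition above a per-plate cutoff of the control wells' mean inhibition plus 3 SD, cut at about 5.5% in these data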
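Material – parasite MetRS enzyme · Medium – HEPES-MgCl2-KCl buffer plus DTT, spermine, BSA, pyrophosphatase · Reagent – ATP, methionine and E. coli bulk tRNA substrates · Times – 15 min enzyme-compound preincubation, 2 h reaction, 10 min detection, 25 °C · Measured by – luminescence of leftover ATP · Evaluation – percent inhibition relative to median high and low control wells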
NTR1 ag: NTR1 (human) agonism; NTR1-U2OS beta-arrestin-GFP spot imaging, agonist mode; activation, % at 20 µM; 330,000 compounds, 0.17% hits; AID 493036;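 active means activation at or above 40% of the spot to cytoplasm intensity ratio, with at least 20 cells analyzed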
Target sequence (P30989 whole entry, looked up): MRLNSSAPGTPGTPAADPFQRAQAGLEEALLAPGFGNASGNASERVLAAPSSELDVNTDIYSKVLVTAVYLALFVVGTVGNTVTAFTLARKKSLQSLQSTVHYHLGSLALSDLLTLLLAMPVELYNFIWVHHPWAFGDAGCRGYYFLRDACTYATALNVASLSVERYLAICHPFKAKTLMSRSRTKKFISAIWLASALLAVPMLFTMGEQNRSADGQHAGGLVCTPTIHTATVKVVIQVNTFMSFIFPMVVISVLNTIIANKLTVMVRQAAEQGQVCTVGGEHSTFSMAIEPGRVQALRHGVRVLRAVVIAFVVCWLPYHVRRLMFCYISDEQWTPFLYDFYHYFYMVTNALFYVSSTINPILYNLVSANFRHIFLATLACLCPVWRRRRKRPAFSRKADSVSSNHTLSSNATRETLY
Numbers stand for hits; – = inactive; · = not tested or not shown.

SMILES	aDG glyco act	H9c2 TAG inh	MC4R ag barr	MC4R antagonist	Tb MetRS inh	NTR1 ag
CN1CCN(CC(=O)N2CCn3c4c(c5cc(C6CCCCC6)ccc53)CCCC42)CC1 (centres undefined)	–	·	27.4	–	–	–
CCOc1ccc(-n2c(SCC(=O)Nc3ccccc3CC)nc3n[nH]c(C)c3c2=N)cc1	·	·	·	·	·	–
CCOC(=O)c1ccc(NC2=CC(=O)C(=O)c3ccccc32)cc1	–	80	–	–	–	–
Cn1nnnc1Sc1ncnc2scc(-c3ccc(Br)cc3)c12	–	57.6	–	–	–	–
Nc1c(S(=O)(=O)c2ccccc2)c2nc3ccccc3nc2n1CCN1CCOCC1	–	·	–	–	–	–
COC(=O)CNc1n[nH]c(=S)[nH]c1=O	–	–	–	–	–	–
C#CCn1cc(/C=N/Nc2nc3ccccc3[nH]2)c2ccccc21	–	·	–	–	9.0	–
Cc1cccc(C)c1-n1nnnc1C(c1ccnc2ccccc12)N1CCN(C/C=C/c2ccccc2)CC1 (centres undefined)	–	·	·	·	–	·
O=C1C=CC(=O)N1c1ccccc1N1C(=O)C=CC1=O	–	–	–	37	–	·
Cc1nc(NC(=O)c2ccccc2)sc1-c1csc(Nc2ccc(Cl)cc2)n1	·	·	·	·	·	–
C/C(=N\Nc1nc2ccccc2nc1C)c1ccccc1O	–	52	–	–	–	–
CCNS(=O)(=O)c1ccc(NC(=O)c2cccnc2)cc1	16.8	·	–	–	–	–
CCOC(=O)c1c(C)oc2c1C(=O)c1ccccc1C2=O	9.7	·	–	–	–	–
O=C(Nc1nccs1)c1cc2sccc2n1Cc1ccc(F)cc1	–	·	8.9	–	–	–
O=C(C(=O)N1CCN(C(=O)OCc2ccccc2)CC1)c1cccnc1	–	·	·	·	–	·
COc1cc(CN2C[C@@H](CO)O[C@@H](n3cnc4c(N5CCCC5)ncnc43)C2)cc(OC)c1OC	–	–	–	–	–	·
CN(C)CCCN1c2ccccc2CCc2ccc(Cl)cc21	–	–	–	–	–	–
O=C(Nc1ccc(Cl)c([N+](=O)[O-])c1)Nc1nc2ccccc2s1	·	·	·	·	·	–
CC(C)(C)c1cc[n+](C2=C([O-])c3ccccc3C(=O)/C2=N\S(=O)(=O)c2cccs2)cc1	3.9	63.8	–	–	–	–
O=S(=O)(Nc1ccc(N=Nc2ccccc2)cc1)c1ccccc1	–	·	8.3	–	–	–
COC(=O)C1(C(=O)OC)C/C=C\CCN(S(=O)(=O)c2ccccc2[N+](=O)[O-])CC1	–	·	·	·	–	·
O=C(NCc1ccccc1)C1Cc2c(-c3ccc(Cl)cc3)ccnc2O1 (centres undefined)	–	–	–	–	–	·
CCCN1C(=O)/C(=C2\SC(N3CCCCC3)=NC2=O)c2ccccc21	–	50.6	–	–	–	–
Cc1ccccc1CN1CCN(C(=O)c2ccc(F)cc2)CC1	–	·	–	–	–	–
Oc1ccc(N=Nc2ccc3c(c2)OCCO3)c2cccnc12	–	91	–	–	–	–
SMILES	aDG glyco act	H9c2 TAG inh	MC4R ag barr	MC4R antagonist	Tb MetRS inh	NTR1 ag
O=C1C=CC(=O)N1c1ccc(OC(F)F)cc1	–	·	–	37	–	·
O=C(CCCCCN1C(=O)c2cccc([N+](=O)[O-])c2C1=O)NCCc1ccccc1	–	–	–	–	–	·
COCc1ccc(O)c2ncccc12	–	100	–	–	–	–
O=C(NC1CCCC1)C(c1ccccc1)n1c(-c2ccc3c(c2)CCO3)nc2ccccc21 (centres undefined)	–	·	·	·	–	·
CCNc1cc2c(cc1O)CCC1C2CCC2(C)C(O)CCC12 (centres undefined)	–	–	–	–	–	·
Clc1ccc(CSc2nnc(-c3c[nH]c4ccccc34)o2)cc1	–	·	8.6	–	–	–
Cc1ccc2nc(SCC(=O)Nc3cccc([N+](=O)[O-])c3)[nH]c2c1	–	·	–	–	72	–
COCCn1c(C)cc(C2=NNC(=Nc3ccc(Cl)cc3Cl)SC2)c1C	–	·	–	–	–	–
Cc1ccc(S(=O)(=O)N2[C@H](CC(=O)c3cccs3)OC[C@@H]2C(C)C)cc1	–	·	·	·	–	·
CCOc1ccccc1NC(=O)C1CCCN1S(=O)(=O)c1ccc2c(c1)C(C)(C)C(=O)N2C (centres undefined)	–	–	–	–	–	·
CC(Oc1ccc(Cl)cc1Cl)c1nc(-c2ccc(NC(=O)c3ccncc3)cc2)no1 (centres undefined)	–	·	–	–	–	–
COc1ccc(-c2cccc(N3CCN(c4ccccn4)CC3)n2)cc1OC	–	–	–	–	–	·
Cc1ccc2nc(SCc3ccc([N+](=O)[O-])cc3)[nH]c2c1	–	·	–	–	19	–
CCN(CC)S(=O)(=O)c1cccc(NC(=O)Nc2cccc(C(F)(F)F)c2)c1	–	·	–	–	–	41
CCOC(=O)[C@H]1[C@H]2COc3ccc(OC)cc3[C@@H]2N2C(=O)c3ccc(Cl)cc3NC(=O)[C@@]12C	–	–	–	–	–	–
O=C1c2[nH]nc(-c3ccccc3O)c2C(c2ccccc2)N1Cc1ccco1 (centres undefined)	–	–	9.2	–	–	–
O=C(COC(=O)/C=C/c1ccccc1Cl)NC(=O)NCc1ccccc1	–	–	8.4	–	–	–
c1ccc(CC[C@@H]2CC[C@@H](CCc3ccccc3)N2)cc1	–	·	8.4	–	–	–
NC1=NC[C@H](CC2CCCCC2)N1CCc1cc(C(F)(F)F)cc(C(F)(F)F)c1	–	–	9.3	–	–	–
CCOC(=O)c1[nH]c(C)c(C(=O)OCC(=O)N2CCc3ccccc32)c1C	–	·	8.5	–	–	–
CCC(=O)Nc1cccc(-c2nc3ccc(C)cc3o2)c1	–	·	–	–	–	–
CCN(CC)CCNC(=O)c1c(C)n(-c2ccccc2)c2cc(Br)c(OC)cc12	–	69	–	–	–	–
CCc1ccc(NC(=O)Cn2nc(C(F)(F)F)c3c2CCC3)cc1	–	–	9.2	–	–	–
COc1ccc(CC2(CO)CCN(CC3=Cc4cc(Cl)ccc4OC3)CC2)cc1	13	–	–	–	–	–
COc1ccc(-c2nn(-c3ccccc3)cc2/C=N/NC(=O)c2ccc(Br)o2)cc1	–	–	–	–	–	–
SMILES	aDG glyco act	H9c2 TAG inh	MC4R ag barr	MC4R antagonist	Tb MetRS inh	NTR1 ag
Cc1cc(C)c(S(=O)(=O)/N=C2/C=C(SCC(=O)O)C(=O)c3ccccc32)cc1C	12	–	–	–	–	–
O=C(c1ccccc1)c1c[nH]c(C(=O)NNc2cccc(Cl)n2)c1	–	–	–	–	–	–
Oc1cc(-c2ccc(N3CCCCC3)nc2)cc2cccnc12	–	104	–	–	–	–
Oc1ccc(CNc2ccccc2)c2cccnc12	–	–	–	–	–	–
Cc1ccc(S(=O)(=O)NNC(=O)c2cc3cc4ccccc4nc3s2)cc1	–	–	–	–	8.3	–
COc1c2ccccc2nn1C(C)C	–	·	·	·	–	·
